Results reported in ChEMBL document CHEMBL1671716, “Antimicrobial susceptibility patterns for recent clinical isolates of anaerobic bacteria in South Korea” (2010).
Converted amounts (≈) assume the structure as drawn.

How the values were obtained:
Format in all cases: functional
Eubacterium sp. = assay: Antimicrobial activity against Eubacterium sp. after 48 hrs by agar dilution method
Method in brief: (§1)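 CLSI agar dilution (M11-A7); inoculum 10^5 CFU applied by replicator; plates incubated anaerobically 48 h at 37°C. For piperacillin-tazobactam, tazobactam held constant at 4 μg/ml.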

Hoylesella oralis = assay: Antimicrobial activity against Prevotella oralis assessed as percent susceptible isolates after 48 hrs by agar dilution method
Method in brief: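 CLSI agar dilution MIC testing of clinical isolates. 10^5 CFU spotted by replicator, plates incubated 48 h at 37°C in an anaerobic chamber. Susceptibility rates derived from the MICs.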

Eggerthella lenta [1] = assay: Antimicrobial activity against Eubacterium lentum after 48 hrs by agar dilution method; method in brief: as §1
Anaerococcus prevotii [2] = assay: Antimicrobial activity against Anaerococcus prevotii after 48 hrs by agar dilution method
Method in brief: (§2)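 MICs on clinical anaerobe isolates by the CLSI agar dilution method. Inoculum of 10^5 CFU applied with a Steers replicator. Plates incubated 48 h at 37°C in an anaerobic chamber.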

[3] = system: Parabacteroides distasonis; assay: Antimicrobial activity against Bacteroides distasonis after 48 hrs by agar dilution method; method in brief: as §2
Clostridioides difficile = assay: Antimicrobial activity against Clostridium difficile after 48 hrs by agar dilution method
[4] = system: Peptostreptococcus anaerobius; assay: Antimicrobial activity against Peptostreptococcus anaerobius assessed as percent susceptible isolates after 48 hrs by agar dilution method
Method in brief: (§3)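 CLSI agar dilution on recent Korean clinical anaerobe isolates. Inoculum 10^5 CFU per spot by replicator. Plates incubated in an anaerobic chamber at 37°C for 48 h. For piperacillin plus tazobactam, tazobactam was held constant at 4 μg/ml. Resistance and susceptibility rates derived from MICs.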

Bacteroides fragilis = assay: Antimicrobial activity against Bacteroides fragilis assessed as percent resistant isolates after 48 hrs by agar dilution method; method in brief: as §3
[5] = system: Peptostreptococcus anaerobius; assay: Antimicrobial activity against Peptostreptococcus anaerobius after 48 hrs by agar dilution method; method in brief: as §1
[6] = system: Peptoniphilus asaccharolyticus; assay: Antimicrobial activity against Peptoniphilus asaccharolyticus after 48 hrs by agar dilution method; method in brief: as §1
Eggerthella lenta [7] = assay: Antimicrobial activity against Eubacterium lentum assessed as percent susceptible isolates after 48 hrs by agar dilution method; method in brief: as §1
[8] = system: Bifidobacterium adolescentis; assay: Antimicrobial activity against Bifidobacterium adolescentis assessed as percent susceptible isolates after 48 hrs by agar dilution method
Clostridium perfringens [9] = assay: Antimicrobial activity against Clostridium perfringens assessed as percent susceptible isolates after 48 hrs by agar dilution method
Clostridium perfringens [10] = assay: Antimicrobial activity against Clostridium perfringens after 48 hrs by agar dilution method
Fusobacterium varium = assay: Antimicrobial activity against Fusobacterium varium after 48 hrs by agar dilution method; method in brief: as §1
Prevotella bivia = assay: Antimicrobial activity against Prevotella bivia assessed as percent susceptible isolates after 48 hrs by agar dilution method; method in brief: as §1
Phocaeicola vulgatus = assay: Antimicrobial activity against Bacteroides vulgatus assessed as percent susceptible isolates after 48 hrs by agar dilution method
Actinomyces israelii [11] = assay: Antimicrobial activity against Actinomyces israelii after 48 hrs by agar dilution method; method in brief: as §2
Anaerococcus prevotii [12] = assay: Antimicrobial activity against Anaerococcus prevotii assessed as percent resistant isolates after 48 hrs by agar dilution method; method in brief: as §3
Prevotella buccae = assay: Antimicrobial activity against Prevotella buccae after 48 hrs by agar dilution method; conditions: Segatella buccae; method in brief: as §1
Actinomyces israelii [13] = assay: Antimicrobial activity against Actinomyces israelii assessed as percent susceptible isolates after 48 hrs by agar dilution method

Q: With CO[C@@]1(NC(=O)C2SC(=C(C(N)=O)C(=O)O)S2)C(=O)N2C(C(=O)O)=C(CSc3nnnn3C)CS[C@@H]21 (some centres not stated) [CEFOTETAN] as the molecule, how does the MIC50 (Eubacterium sp.) read?
A: 4 µg/mL (≈ 6.95 µM)

Q: What about the MIC90 (Eubacterium sp.) of the same molecule?
A: 64 µg/mL (≈ 111 µM)

Q: And the Activity (Hoylesella oralis)?
A: 72%

Q: What about the MIC50 (Eggerthella lenta [1]) of the same molecule?
A: 4 µg/mL (≈ 6.95 µM)

Q: And the MIC90 (Eggerthella lenta [1])?
A: 64 µg/mL (≈ 111 µM)

Q: What about the MIC50 (Anaerococcus prevotii [2]) of the same molecule?
A: 1 µg/mL (≈ 1.74 µM)

Q: And the MIC90 (Anaerococcus prevotii [2])?
A: 2 µg/mL (≈ 3.47 µM)

Q: What about the MIC50 [3] of the same molecule?
A: > 128 µg/mL

Q: And the MIC90 [3]?
A: > 128 µg/mL

Q: And the MIC (Clostridioides difficile)?
A: 8 µg/mL (≈ 13.9 µM)

Q: What about the MIC50 (Clostridioides difficile) of the same molecule?
A: 8 µg/mL (≈ 13.9 µM)

Q: What about the MIC90 (Clostridioides difficile) of the same molecule?
A: 128 µg/mL (≈ 222 µM)

Q: What about the Activity [4] of the same molecule?
A: 62%

Q: What about the Activity (Bacteroides fragilis) of the same molecule?
A: 14%

Q: What about the MIC50 [5] of the same molecule?
A: 4 µg/mL (≈ 6.95 µM)

Q: What about the MIC90 [5] of the same molecule?
A: 64 µg/mL (≈ 111 µM)

Q: What about the MIC50 [6] of the same molecule?
A: 0.25 µg/mL (≈ 0.434 µM)

Q: And the MIC90 [6]?
A: 1 µg/mL (≈ 1.74 µM)

Q: And the Activity (Eggerthella lenta [7])?
A: 85%

Q: And the Activity [8]?
A: 85%

Q: What about the Activity (Clostridium perfringens [9]) of the same molecule?
A: 100%

Q: And the MIC50 (Clostridium perfringens [10])?
A: 0.25 µg/mL (≈ 0.434 µM)

Q: What about the MIC90 (Clostridium perfringens [10]) of the same molecule?
A: 1 µg/mL (≈ 1.74 µM)

Q: And the MIC (Fusobacterium varium)?
A: 0.06 µg/mL (≈ 0.104 µM)

Q: What about the Activity (Prevotella bivia) of the same molecule?
A: 72%

Q: What about the Activity (Phocaeicola vulgatus) of the same molecule?
A: 89%

Q: And the MIC50 (Actinomyces israelii [11])?
A: 4 µg/mL (≈ 6.95 µM)

Q: What about the MIC90 (Actinomyces israelii [11]) of the same molecule?
A: 64 µg/mL (≈ 111 µM)

Q: And the Activity (Anaerococcus prevotii [12])?
A: 0%

Q: What about the MIC50 (Prevotella buccae) of the same molecule?
A: 4 µg/mL (≈ 6.95 µM)

Q: What about the MIC90 (Prevotella buccae) of the same molecule?
A: 64 µg/mL (≈ 111 µM)

Q: And the Activity (Actinomyces israelii [13])?
A: 85%
